ChEMBL document CHEMBL1151181, “New sesterterpenes from the Antarctic sponge Suberites sp” (2004)

How the values were obtained:
Format in all cases: functional
Streptococcus = experiment: Antimicrobial activity against Streptococcus at 25 ug by paper-disk method; conditions: read-out: IZ
In short: (§1)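 Paper-disk diffusion assay with 25 µg of compound per disk; activity read as diameter of the growth-inhibition zone in mm. The Streptococcus strain is given only as Streptococcus sp.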

Bacillus subtilis = experiment: Antimicrobial activity against Bacillus subtilis at 25 ug by paper-disk method; conditions: read-out: IZ; in short: as §1
Staphylococcus aureus = experiment: Antimicrobial activity against Staphylococcus aureus at 25 ug by paper-disk method; conditions: read-out: IZ; in short: as §1
Escherichia coli = experiment: Antimicrobial activity against Escherichia coli at 25 ug by paper-disk method; conditions: read-out: IZ; in short: as §1
Candida albicans = experiment: Antimicrobial activity against Candida albicans at 25 ug by paper-disk method; conditions: read-out: IZ; in short: as §1
K562 = experiment: Cytotoxicity against human K562 cells by MTT method; conditions: read-out: LC50 (the source's name)
In short: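 Human leukemia K562 cell line, MTT read-out; value expressed as LC50 in µg/mL.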

SMILES | zone of inhibition at 25 µg/disc (Streptococcus) [mm] | zone of inhibition at 25 µg/disc (Bacillus subtilis) [mm] | zone of inhibition at 25 µg/disc (Staphylococcus aureus) [mm] | zone of inhibition at 25 µg/disc (Escherichia coli) [mm] | zone of inhibition at 25 µg/disc (Candida albicans) [mm] | CC50 (K562) [µg/mL]
CC(=O)O[C@@H]1C=C(C)C(=O)C[C@H]1[C@@]1(O)CC[C@@H]2[C@@](C)(C[C@@H](OC(C)=O)[C@H]3C(C)(C)CCC[C@]23C)C1 | < 3 | < 3 | < 3 | < 3 | < 3 | –
CC(=O)O[C@@H]1C[C@@]2(C)CC(c3ccc(C)c(O)c3)=CC[C@H]2[C@@]2(C)CCCC(C)(C)[C@H]12 [SUBERIPHENOL] | < 3 | < 3 | < 3 | < 3 | < 3 | > 100
CC(=O)O[C@@H]1C[C@@]2(C)CC([C@@H]3CC(=O)C(C)=C[C@H]3O)=CC[C@H]2[C@@]2(C)CCCC(C)(C)[C@H]12 [SUBERITENONE C] | < 3 | < 3 | < 3 | < 3 | < 3 | > 100
